Sampled rows, rich in hits. Any-hit rate of the full collection: about 1%.
PvdQ inh: P. aeruginosa PvdQ acylase inhibition; purified PvdQ acylase, fluorescence plate reader; inhibition, % at 10 µM; 0.063% of 340,000 active; AID 488965; in the data active = inhibition above about 30%, passing the limit was not always enough;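 note: 0% = vehicle neutral wells and 100% = reference inhibitor wells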
FID counter: displaces DNA intercalator in HCV helicase counter-screen; DNA fluorescent intercalator displacement, fluorescence; AID 1845; inhibition, % at 7.9 µM; 0.17% of 290,000 active; in the data active = inhibition above about 37%;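 note: 0% = vehicle and 100% = reference compound; higher means more ethidium bromide displaced from hairpin DNA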
RAD54 inh: inhibitors of human RAD54 branch migration; Q92698; RAD54 Holliday junction branch migration, FAM/BHQ fluorescence; inhibition, % at 10.4 µM; 0.14% of 360,000 active; AID 602329;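 active = mean normalized replicate activity at least 40 and at least half of replicates scoring 40 or more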;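 note: 0% = median of neutral control wells and 100% = median of positive control wells; inhibitors cause a drop in the FAM fluorescence signal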
Target sequence (Q92698 whole entry, looked up): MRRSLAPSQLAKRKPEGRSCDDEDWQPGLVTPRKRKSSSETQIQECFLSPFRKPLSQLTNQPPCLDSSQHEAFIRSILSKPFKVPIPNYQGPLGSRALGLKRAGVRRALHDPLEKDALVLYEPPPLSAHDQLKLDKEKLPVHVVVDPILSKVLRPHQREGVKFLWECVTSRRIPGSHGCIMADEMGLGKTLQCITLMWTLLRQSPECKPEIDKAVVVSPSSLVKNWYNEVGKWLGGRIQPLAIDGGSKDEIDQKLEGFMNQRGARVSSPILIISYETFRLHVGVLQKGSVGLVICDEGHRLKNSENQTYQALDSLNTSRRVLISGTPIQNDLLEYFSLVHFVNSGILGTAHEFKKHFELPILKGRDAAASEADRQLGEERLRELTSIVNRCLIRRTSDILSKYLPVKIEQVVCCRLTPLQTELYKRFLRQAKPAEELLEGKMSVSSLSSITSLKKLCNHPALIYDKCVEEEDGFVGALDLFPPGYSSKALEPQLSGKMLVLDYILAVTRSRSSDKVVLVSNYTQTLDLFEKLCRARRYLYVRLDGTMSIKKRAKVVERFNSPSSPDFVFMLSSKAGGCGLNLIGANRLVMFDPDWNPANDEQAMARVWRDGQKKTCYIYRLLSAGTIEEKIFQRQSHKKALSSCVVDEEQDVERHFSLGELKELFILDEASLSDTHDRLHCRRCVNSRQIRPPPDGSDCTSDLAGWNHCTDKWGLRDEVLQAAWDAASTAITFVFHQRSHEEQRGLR
IMP-1 inhibitor: inhibitors of Pseudomonas aeruginosa IMP-1 metallo-beta-lactamase. purified IMP-1, nitrocefin hydrolysis, epi-absorbance fluorescence. inhibition, % at 5.6 µM. 0.45% of 290,000 active. AID 1556;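 active = inhibition above the mean plus 3 SD of all compounds in the same screening run, cut at about 4.5% in these data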;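 note: 0% = IMP-1 with DMSO and 100% = DMSO wells lacking enzyme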
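assay system = purified recombinant IMP-1 metallo-beta-lactamase enzyme | schedule = 15 min preincubation plus 25 min reaction at 25 °C | signal = Epi-absorbance fluorescence, 480 nm excitation, 530 nm emission | read-out basis = percent inhibition from optical density relative to buffer-blank wells | controls = IMP-1 with DMSO as 0%, enzyme-free DMSO as 100%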
VIM-2 inhibitor: inhibitors of Pseudomonas aeruginosa VIM-2 metallo-beta-lactamase. purified VIM-2, nitrocefin hydrolysis, epi-absorbance fluorescence. inhibition, % at 5.6 µM. 0.89% of 290,000 active. AID 1527;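 active = inhibition above the mean of all tested compounds plus 3 SD, cutoff set per screening run, cut at about 7.5% in these data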;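 note: red hydrolysis product quenches plate fluorescence so inhibitors raise well fluorescence; 0% = enzyme with DMSO and 100% = DMSO without enzyme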
Starred values were filed as active, the others as inactive; nt = no result shown.

SMILES | PvdQ inh | FID counter | RAD54 inh | IMP-1 inhibitor | VIM-2 inhibitor
CN(C)CCCN(C(=O)c1ccc2c(c1)OCCO2)c1nc2ccc(Cl)cc2s1 | -4.4 | 39.7* | 3.3 | -2.6 | 0.8
O=c1cc(CN2CCN(Cc3ccccc3)CC2)c2cc3c(cc2o1)CCC3 | -14.5 | 3.9 | -8.2 | 1.5 | 7.7*
C[C@H]1CN([C@@H](C)CO)S(=O)(=O)c2ccc(-c3ccncc3)cc2O[C@H]1CN(C)S(=O)(=O)c1ccccc1F | nt | nt | 6.3 | nt | nt
CC(C)OC(=O)C[N+](C)(C)CCN1C(=O)C2C(c3ccccc3)C=CC(c3ccccc3)C2C1=O (stereo not given) | -6.2 | 31.9 | nt | 12.8* | 1.5
N#CC(c1ccc(Cl)cc1)c1ccc(Cl)nn1 (stereo not given) | 80.0* | -6.1 | -0.1 | -3.4 | -3.4
COc1ccc(-c2cn3cc(C)ccc3n2)cc1F | 58.7* | -2.9 | 0.3 | -4.6 | -1.6
CCN1CCN(C(=O)c2ccc3c(Cl)c4c(nc3c2)CCCC4)CC1 | -7.1 | 3.4 | -7.4 | -1.1 | 8.2*
CCCC[n+]1c2ccccc2cc2ccccc21 | -11.1 | 38.2* | 6.7 | 0.1 | 1.4
O=S(=O)([N-]c1nc2ccccc2nc1-n1cc[n+](Cc2ccccc2)c1)c1ccccc1 | 2.1 | -7.4 | 8.0 | -2.4 | 0.8
COc1ccc(NC(=O)Nc2ccc3c(c2)C(=O)N([C@@H](C)CO)C[C@H](C)[C@@H](CN(C)S(=O)(=O)c2cccs2)OCCCC[C@@H](C)O3)cc1 | nt | nt | 12.1 | nt | nt
N#CC1=C(S)N(c2ccccc2)C(c2ccc(-c3ccc(Cl)c(Cl)c3)o2)NC1=O (stereo not given) | 1.0 | -13.0 | nt | 5.2* | -1.9
CC(=O)N/N=C/c1cc(C)n(-c2ccc(Br)cc2)c1C | -10.0 | -7.2 | -6.4 | -3.3 | -3.5
COc1ccc(CN(C)C[C@H]2OCCCC[C@H](C)Oc3ccc(NS(=O)(=O)c4ccc(OC)cc4)cc3C(=O)N([C@@H](C)CO)C[C@@H]2C)cc1 | nt | nt | 23.1 | nt | nt
O=C1C2CC=C(Cl)CC2C(=O)N1CCc1c[nH]c2ccccc12 (stereo not given) | -4.6 | -7.7 | -9.3 | -0.6 | 0.2
O=C(O)Cc1cn(Cc2ccc(F)cc2)c2ccccc12 | 11.9 | -22.6 | nt | -2.1 | -2.2
COC(=O)c1cc(N=C(N)N=C(N)N)cc(C(=O)OC)c1 | 2.1 | 1.3 | nt | -2.6 | 9.0*
Cc1noc(C)c1NC(=O)NCC[C@@H]1CC[C@H](NC(=O)c2ccccc2)[C@H](CO)O1 | nt | nt | -2.7 | nt | nt
CN1CCN(CCCNC(=O)c2ccc(CSCc3cccc(Cl)c3)o2)CC1 | nt | 28.6 | nt | 6.8* | 0.4
N#CC(c1ccccc1)c1ccc(=O)[nH]n1 (stereo not given) | 9.5 | -2.9 | nt | 0.0 | -0.4
Cc1ccc(S(=O)(=O)N(C)C[C@H]2OCCCC[C@H](C)Oc3ccc(NC(=O)Nc4ccc5c(c4)OCO5)cc3C(=O)N([C@@H](C)CO)C[C@H]2C)cc1 | nt | nt | 7.1 | nt | nt
C[C@H]1CN([C@@H](C)CO)C(=O)c2cc(NC(=O)C3CC3)ccc2O[C@@H]1CN(C)S(=O)(=O)c1cccs1 | nt | nt | -0.4 | nt | nt
CCC(C)NCCOc1ccc(C(C)(C)c2ccccc2)cc1 (stereo not given) | -16.0 | 39.3* | 12.4 | -1.8 | -3.1
COc1ccc(S(=O)(=O)N(C)C[C@@H]2Oc3ccc(NC(=O)Nc4ccccc4)cc3CC(=O)N([C@@H](C)CO)C[C@@H]2C)cc1 | nt | nt | 72.0* | nt | nt
COc1ccc(NC(=O)N(C)C[C@@H]2Oc3ccc(NS(=O)(=O)c4cccs4)cc3C(=O)N([C@@H](C)CO)C[C@@H]2C)cc1 | nt | nt | -1.0 | nt | nt
Cc1ccc(-c2nc3ccsc3c(=O)o2)cc1 | 66.3* | -1.0 | -2.5 | -0.9 | 1.8
SMILES | PvdQ inh | FID counter | RAD54 inh | IMP-1 inhibitor | VIM-2 inhibitor
CC(=O)c1ccc(Nc2cc(C)nc3ccc(C)cc23)cc1 | -6.8 | 6.7 | nt | -1.3 | 8.4*
Cc1nnc(SCC(=O)n2c3c(c4ccccc42)CCCC3)s1 | -6.9 | -3.4 | 1.1 | -0.5 | 9.8*
CCN(CC)CCCNC(=S)N(Cc1cccnc1)Cc1cc2cc(C)cc(C)c2[nH]c1=O | -4.2 | 8.8 | nt | 1.4 | 11.7*
Fc1cccc(Nc2nc3ccccc3n3cnnc23)c1 | 4.3 | -9.8 | -6.8 | -0.8 | 1.7
CN(C)CCCN(C(=O)c1ccc(S(=O)(=O)N2CCc3ccccc3C2)cc1)c1nc2ccc(F)cc2s1 | -0.4 | 41.1* | 5.2 | 0.4 | -2.1
O=C(Nc1cc(F)ccc1F)N[C@@H]1C=C[C@H](CC(=O)N2CCc3ccccc3C2)O[C@H]1CO | nt | nt | -3.5 | nt | nt
C=CC[C@@]1(C(=O)NCCCOC)N=C(c2ccc(OCCCO)cc2)O[C@@H]1c1ccccc1 | nt | nt | -8.2 | nt | nt
Cc1ccc(O)c(N=Cc2cc(Cc3ccccc3)cc([N+](=O)[O-])c2O)c1 | -15.8 | -10.5 | nt | 11.4* | -2.1
CN(C)CCCN(C(=O)c1cc(-c2cccs2)nc2ccccc12)c1nc2ccc(F)cc2s1 | -3.7 | 40.1* | -2.4 | -1.0 | -1.5
COC(=O)c1sc(-c2cccs2)cc1N | -3.0 | 1.7 | 11.3 | 12.6* | 3.3
S=c1[nH]nc(-c2ccco2)n1/N=C/C(Cl)=C/c1ccccc1 | 2.4 | -16.6 | -0.1 | -3.3 | 8.1*
CCC(=O)Nc1ccc2c(c1)OC[C@@H](C)N(C(=O)C1CC1)C[C@@H](C)[C@H](OC)CN(C)C2=O | nt | nt | -8.2 | nt | nt
C[C@H]1CCCCO[C@@H](CN(C)Cc2ccncc2)[C@@H](C)CN([C@@H](C)CO)C(=O)c2cc(NS(C)(=O)=O)ccc2O1 | nt | nt | 6.2 | nt | nt
Nc1c(/C=C2/C=CC(=O)C(O)=C2)c(=O)nc2sc(CC(=O)N3CCCCC3)nn12 | -3.8 | -31.4 | -26.3 | -5.7 | 11.3*
CC(C)Cc1ccc(C(C)C(N)=NCCc2ccccc2)cc1 (stereo not given) | -6.3 | 39.0* | 13.9 | 0.8 | -0.6
Cc1noc(C)c1S(=O)(=O)Nc1ccc2c(c1)C(=O)N([C@H](C)CO)C[C@H](C)[C@@H](CN(C)S(=O)(=O)c1cn(C)cn1)OCCCC[C@@H](C)O2 | nt | nt | -3.2 | nt | nt
CCOc1ccccc1N1CCN(Cc2cccc(OC)c2O)CC1 | 7.9 | 3.7 | nt | -1.4 | 0.5
Nc1ccc(Br)c2c1C(=O)c1ccccc1C2=O | nt | 19.0 | nt | -2.8 | 10.1*
CCn1c(=O)c(CCC(=O)NCCN2CCOCC2)c(C)c2c(C)nn(-c3cccc(C)c3)c21 | -8.8 | 7.2 | -11.5 | -2.3 | 6.1
C[C@H]1CN([C@@H](C)CO)C(=O)c2cc(NS(=O)(=O)c3ccc(Cl)cc3)ccc2O[C@@H]1CN(C)S(=O)(=O)c1cn(C)cn1 | nt | nt | 2.0 | nt | nt
COc1ccc(CNC(=O)C[C@H]2C[C@H]3c4cc(NC(=O)CC5CC5)ccc4O[C@H]3[C@@H](CO)O2)cc1 | nt | nt | -13.2 | nt | nt
Cc1cnc(N)c2c(=O)oc3ccccc3c12 | -11.2 | -1.4 | 1.1 | -4.3 | 8.4*
C[C@H]1CN([C@@H](C)CO)C(=O)c2c(c3ccccc3n2C)-c2ccccc2CO[C@@H]1CN(C)C(=O)Cc1ccccc1 | nt | nt | -11.8 | nt | nt
COc1ccc2nc(Nc3nc(CSc4nnnn4-c4ccccc4)cc(=O)[nH]3)nc(C)c2c1 | -1.4 | -3.9 | -1.5 | 4.9* | 1.3
CCOC(=O)/C(=C/C=C1\Sc2cc(C)c(C)cc2N1CC)C(C)=O | -5.1 | -22.9 | nt | 4.8* | 2.8
SMILES | PvdQ inh | FID counter | RAD54 inh | IMP-1 inhibitor | VIM-2 inhibitor
O=C(Nc1ccc(C2=NCCN2)cc1)c1ccc(Cl)c(C(=O)Nc2ccc(C3=NCCN3)cc2)c1 | nt | 48.9* | nt | -0.8 | -0.2
CCN1CCC(Nc2ccnc3cc(Cl)ccc23)CC1 | 7.9 | 49.8* | 19.5 | -1.2 | 1.6
Cc1cccc(C(C#N)c2ccc(Cl)nn2)c1 (stereo not given) | 88.8* | -3.1 | nt | -1.4 | 0.2
O=C(N/N=C/c1cccc2ccccc12)c1cc2ccccc2o1 | 5.6 | -9.5 | 22.0 | -0.5 | -2.9
CCOC(=O)c1cnc(-n2nc(C)cc2C)nc1Nc1ccc(OC)cc1 | 0.5 | -4.8 | 3.3 | -3.9 | 10.7*
CC(C)c1nc(SCC(=O)Nc2ccc(N(C)C)cc2)c2ccccc2n1 | -4.7 | -19.4 | nt | 5.2* | -3.9
